Compounds with a hit are over-represented: about 3.1% of the library has one in this group of screens.
KCNK9 inh = blocks the human KCNK9 two-pore domain potassium channel; Q9NPC2; HEK293 KCNK9, FluxOR thallium flux fluorescence; stronger effect = lower value; B-score at 10 µM; actives 1.2% (n = 310,000); AID 488922;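 active means ratio B-score over 3 SD below the library mean, with starting fluorescence within 5 SD of its mean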;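 further: negative B-score means less thallium flux so channel inhibition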
Target sequence (Q9NPC2 whole entry, looked up, the tested form may be a part): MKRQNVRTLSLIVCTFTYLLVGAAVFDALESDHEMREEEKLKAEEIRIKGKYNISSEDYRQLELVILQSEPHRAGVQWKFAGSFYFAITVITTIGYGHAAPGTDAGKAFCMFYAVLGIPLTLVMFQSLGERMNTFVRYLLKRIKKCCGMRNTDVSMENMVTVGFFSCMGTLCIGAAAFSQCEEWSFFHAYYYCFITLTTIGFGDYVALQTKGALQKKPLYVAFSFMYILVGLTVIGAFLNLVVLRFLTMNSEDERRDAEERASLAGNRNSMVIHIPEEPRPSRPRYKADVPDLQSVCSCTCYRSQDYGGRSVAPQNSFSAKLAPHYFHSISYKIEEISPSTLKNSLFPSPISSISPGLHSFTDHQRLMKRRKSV
hERG protect = shields human hERG channel from block by proarrhythmic agents; AID 1511; actives 0.51% (n = 310,000); Q12809; activation (rescue from dofetilide block), less the hit threshold, % at 10 µM; CHO-hERG, FluxOR thallium flux, dofetilide IC70 present;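 active means activation above the mean of controls blocked by dofetilide plus 5 SD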;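 further: thallium influx through hERG after potassium depolarization seen as dye fluorescence rise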
KCNK3 block = human KCNK3 channel inhibition, primary screen. B-score at 10 µM. O14649. AID 602410. actives 0.84% (n = 340,000). CHO-KCNK3 thallium flux, FluxOR fluorescence; stronger effect = lower value;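 active means B-score under library mean minus 4 SD, starting fluorescence ratio at most library mean plus 5 SD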;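 further: more negative B-score means stronger inhibition of thallium flux through KCNK3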
KCNQ1 inh = blocks the human KCNQ1 potassium channel; CHO-K1 KCNQ1, FluxOR thallium flux fluorescence; stronger effect = higher value; actives 1.3% (n = 310,000); B-score at 10 µM; P51787;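 active means compounds whose thallium flux B-score, printed positive for inhibition, exceeds three library SD while starting fluorescence stays within three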;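 further: channel opened by potassium depolarization with thallium stimulus after 20 min compound exposure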
KCNQ1 act = potentiates or activates the human KCNQ1 potassium channel | actives 0.35% (n = 310,000) | CHO-K1 KCNQ1, thallium flux FluxOR fluorescence; stronger effect = higher value | B-score at 10 µM | P51787;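 active means fluorescence ratio B-score, a plate-corrected score, at least three library SD, with initial intensity B-score within 5 SD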
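Material: CHO-K1 cells stably expressing KCNQ1. Medium: assay buffer for compound exposure, DMSO matched across wells. Reagent: K+/Tl+ depolarizing stimulus. Compound dosing: single-concentration screen. Times: 37 °C overnight plating, 90-min dark dye load, 20-min compound pretreatment. Technique: FluxOR Tl+ flux fluorescence.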
Of the large screens only hits and unclear results are named; the others gave an inactive call.

O=C(CN1C(=O)S/C(=C\c2ccccc2)C1=O)Nc1cc([N+](=O)[O-])ccc1O	KCNQ1 inh 8
CCN1/C(=C/C=C/c2oc3ccc4ccccc4c3[n+]2CC)Oc2ccc3ccccc3c21	KCNQ1 inh 10 (no result: KCNK3 block)
O=C(Nc1ccc(C(O)(C(F)(F)F)C(F)(F)F)cc1)c1ccc(Cl)c([N+](=O)[O-])c1	KCNQ1 inh 6
CN(CC(=O)NC(=O)NCc1ccccc1)CC(=O)Nc1ccc(Cl)c(C(F)(F)F)c1	none
O=C(NCCc1ccc(OC(F)F)cc1)C1CC(=O)N(c2ccc3c(c2)OCCO3)C1 (stereo unspecified)	none (no result: KCNK9 inh, hERG protect, KCNQ1 inh, KCNQ1 act)
COc1ccc2nc(C)cc(Nc3ccc(C)cc3)c2c1	none
CCOC(=O)c1cc(-c2ccccc2C)n(CC2CC(c3cccc([N+](=O)[O-])c3)=NO2)n1 (stereo unspecified)	none (no result: KCNK9 inh, hERG protect, KCNQ1 inh, KCNQ1 act)
CCCC(=O)c1ccc(O)cc1O	none
COc1ccccc1C(=O)NCCC(=O)NNC(=O)C1COc2ccccc2O1 (stereo unspecified)	none
COc1cc(/C=C(\C#N)C(=O)NCCc2ccccc2)cc(OC)c1O	none
CCCn1c(SCC(=O)Nc2ccc3c(c2)OCCO3)n[nH]c1=O	none (no result: KCNK9 inh, hERG protect, KCNQ1 inh, KCNQ1 act)
C=CCN=C1S/C(=C/c2cccc([N+](=O)[O-])c2)C(=O)N1CC=C	none
CCOC(=O)C1CCCN(C(=O)c2cc(S(=O)(=O)N3CCCCC3)ccc2Cl)C1 (stereo unspecified)	none
CN1N=C(N)c2cn(C3OC(COP(=O)(O)O)C(O)C3O)c3ncnc1c23 (stereo unspecified)	none (no result: KCNK9 inh, hERG protect, KCNQ1 inh, KCNQ1 act)
CNC(=O)c1ccc(-c2cc(C(F)(F)F)nn2C)s1	none
COc1ccc(-c2oc3cccnc3c2C#CC2(O)CCCCC2)cc1	KCNQ1 inh 6
CCc1ccc(-c2nn(Cc3ccccc3)cc2C(=O)NCC2CCCO2)cc1 (stereo unspecified)	none (no result: KCNK9 inh, hERG protect, KCNQ1 inh, KCNQ1 act)
COc1ccccc1C(=O)Nc1ccc2[nH]ncc2c1	KCNQ1 act 9
Cc1ccccc1S(=O)(=O)NC(=NCc1ccc(F)cc1)c1ccccc1	KCNK3 block -9.3 (no result: KCNK9 inh, hERG protect, KCNQ1 inh, KCNQ1 act)
N#C/C(=N\Nc1cccc(F)c1)C(=O)C1CC1	KCNQ1 inh 6
O=C(Nc1nc(=O)n(C(=O)C2CC2)s1)c1ccccc1	none
O=C(NCCC1=CCCCC1)C1CCN(S(=O)(=O)c2cccc(C(F)(F)F)c2)CC1	none (no result: KCNK9 inh, hERG protect, KCNQ1 inh, KCNQ1 act)
CC(NC(=O)C1CCCC1)c1ccc(Br)cc1 (stereo unspecified)	hERG protect 5.5
O=C(c1ccc(S(=O)(=O)NCc2ccco2)cc1)N1CCN(Cc2ccccc2F)CC1	none (no result: KCNK9 inh, hERG protect, KCNQ1 inh, KCNQ1 act)
CCCSC1=C(C#N)C2(CCCCC2)C(C#N)=C(N)N1	KCNQ1 inh 8
Cc1ccc(C(=O)N/N=C/c2ccc(-c3ccc(Br)cc3[N+](=O)[O-])o2)o1	KCNQ1 inh 7
CC(C)NC(=S)NC(c1ccccc1)(c1ccccc1)c1ccccc1	KCNQ1 inh 10
CC(C)(C)NC(=O)COc1ccc(-c2ccccc2)cc1	KCNK9 inh -7.7
COC(=O)c1ccc(N=Cc2c(C(F)(F)F)[nH][nH]c2=O)cc1	none
O=C(O)C(c1ccccc1)C(c1ccccc1)c1ccccc1 (stereo unspecified)	none
Cc1cccc(C(=O)N2CCCC(Nc3ccc(F)c(F)c3)C2)n1 (stereo unspecified)	none
c1ccc(-c2c(-c3ccccc3)n(Cc3ccco3)c3ncnc(NCCCn4ccnc4)c23)cc1	KCNQ1 inh 12
CCN(CC)CCN1C(=O)c2ccccc2NC1c1ccccc1F (stereo unspecified)	hERG protect 5.1
Cc1nn(-c2ccccc2)c(N2CCCC2)c1/C=N/NC(=O)c1ccccc1O	none
O=C(COC(=O)CN1C(=O)COc2ccccc21)NC1CCCCC1	none
O=C(N/N=C/c1ccccn1)c1[nH]c2ccc([N+](=O)[O-])cc2c1-c1ccccc1	KCNQ1 inh 10
CCC1Nc2ncnc(N3CCOCC3)c2N(Cc2ccc(Br)cc2)C1=O (stereo unspecified)	none (no result: KCNK9 inh, hERG protect, KCNQ1 inh, KCNQ1 act)
O=c1[nH]c(CN2CCN(c3ncccn3)CC2)nc2c(Br)cc(Br)cc12	KCNK9 inh -7.5
CSc1nc2sc3c(c2c(=S)[nH]1)CC(C)(C)OC3	hERG protect 56.5, KCNQ1 act 82
COc1c(C)cc(C(=O)C2CCCN(C(=O)c3ccoc3)C2)cc1C (stereo unspecified)	none
O=C1CC(N(CCc2ccccc2)C(=S)Nc2ccccc2)C(=O)N1c1ccc(Br)cc1 (stereo unspecified)	KCNQ1 inh 6
CC(C)CC(c1nnnn1C(C)C)N1CCN(C(=O)c2ccco2)CC1 (stereo unspecified)	none
CCn1c2ccccc2c2cc(NC(=O)C(C)OC(=O)c3ccc(NC(=O)CC#N)cc3)ccc21 (stereo unspecified)	none (no result: KCNK9 inh, hERG protect, KCNQ1 inh, KCNQ1 act)

Screening data: PubChem BioAssay, Johns Hopkins Ion Channel Center
